In paper PMC8866227 (Clinical Cancer Research, 2021):
Where two headings read alike, the source gives them in different places.

Legend:
human PBMCs [1] = test: Gene Set Enrichment Analysis; format: cell-based; conditions: losartan treated vs control PBMCs
lung metastatic burden = conditions: cited from earlier work
THP-1 cells = test: Transwell THP-1 monocyte migration to human OS cell line conditioned media; format: cell-based; conditions: 1 hour pretreatment, 10 μg/mL losartan
Summary of the method: (§1)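 Four human (THP-1, human PBMC) or four canine (canine PBMC) OS cell lines, kept in DMEM/10% FBS at 37°C and 5% CO2, supplied conditioned media as chemoattractant in transwell migration assays. Wells were run in technical triplicate or quadruplicate. […] Results are mean ± SD, one-way ANOVA with Tukey.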

human PBMCs [2] = test: RNA-seq differential gene expression of losartan-treated human PBMCs; format: cell-based; conditions: losartan 10 μg/mL 24 h vs control
Summary of the method: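 PBMCs from healthy male and female donors were Ficoll-isolated from EDTA blood and plated at 3e6/mL in RPMI, 10% FBS, penicillin/streptomycin and L-glutamine. […] Extracted RNA was sequenced. Counts were RUVr-normalized, differential expression was called by limma-voom/edgeR, and GSEA was run.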

[3] = tested on: CCL2-directed migration of canine PBMCs; format: cell-based
CCL2–CCR2 signaling = conditions: independent of AT1R; cited from earlier work
human PBMCs [4] = test: Transwell human PBMC migration to human OS cell line conditioned media; format: cell-based; conditions: 1 hour pretreatment, 10 μg/mL losartan
Summary of the method: as §1

CCL2 = test: Plasma CCL2 concentration in treated dogs by ELISA; format: in vivo, dog; conditions: for dogs with posttreatment increases in plasma CCL2 / mean increase in plasma CCL2 above baseline: 10 mg/kg cohort
[5] = Systolic blood pressure monitoring in treated dogs; format: in vivo, dog; conditions: 1 and 10 mg/kg cohorts, repeated blood pressure measurements
[6] = tested on: CCL2-directed monocyte migration; test: Ex vivo CCL2-directed monocyte migration of PBMCs from treated dogs; format: in vivo, dog; conditions: for dogs with reduction of CCL2-mediated ex vivo monocyte migration from baseline: 10 mg/kg cohort
Summary of the method: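 Blood was drawn at baseline and at rechecks (days 7, 14, 28 in the 10 mg/kg cohort) and ACK-lysed within 1 h. Fresh PBMCs were assayed immediately for CCL2-directed transwell migration. Chemotactic index is the fold-change over negative-control wells, expressed as % of week 0.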

[7] = Losartan plasma pharmacokinetics in dogs; format: in vivo, dog; conditions: for AUC(0-t) / Cmax: dog, plasma, po
TGFβ = test: Serum TGF-β concentrations in treated dogs; format: in vivo, dog; conditions: high losartan dose 10 mg/kg + toceranib
[8] = tested on: peripheral blood myeloid cells; test: Peripheral blood total myeloid cell counts; format: in vivo, dog; conditions: week 4 posttreatment, low- and high-dose cohorts combined n=19
[9] = tested on: lung metastatic osteosarcoma; test: Clinical response; format: in vivo, dog; conditions: single agent toceranib, dogs with metastatic OS

CCCCc1nc(Cl)c(CO)n1Cc1ccc(-c2ccccc2-c2nn[nH]n2)cc1 [losartan]
pathways significantly (Padj < 0.05) downregulated by GSEA (human PBMCs [1]): 409 pathways | lung metastatic burden in mice (lung metastatic burden): significantly reduced | THP-1 migration to OS conditioned media (THP-1 cells): significant inhibited | genes downregulated (human PBMCs [2]): 27 genes | genes upregulated (human PBMCs [2]): 32 genes | CCL2-directed migration of canine PBMCs, % of untreated positive control wells ([3]; losartan 100 ng/mL in vitro): 42% | CCL2-directed migration of canine PBMCs, % of untreated positive control wells ([3]; losartan 10 μg/mL in vitro): 12% | monocyte recruitment, noncompetitive inhibition of CCL2–CCR2 signaling induced ERK1/2 activation (CCL2–CCR2 signaling): potently inhibits | human PBMC migration to OS conditioned media (human PBMCs [4]): significant inhibited | dogs with increases in plasma CCL2 (CCL2; 1 mg/kg cohort, 2 weeks posttreatment): five of six | dogs with posttreatment increases in plasma CCL2 (CCL2; week 2): 12 of 15 | mean increase in plasma CCL2 above baseline (CCL2; week 2): 149.4% | dogs with posttreatment increases in plasma CCL2 (CCL2; week 4): 11 of 12 | mean increase in plasma CCL2 above baseline (CCL2; week 4): 186.3% | hypotension associated with losartan treatment [5]: no dogs experienced any significant hypotension | CCL2-mediated ex vivo monocyte migration following treatment ([6]; 1 mg/kg losartan cohort (+ toceranib), OS dogs): unexpectedly increased | dogs with reduction of CCL2-mediated ex vivo monocyte migration from baseline ([6]; week 1): 7 of 14 | dogs with reduction of CCL2-mediated ex vivo monocyte migration from baseline ([6]; week 2): 8 of 15 | dogs with reduction of CCL2-mediated ex vivo monocyte migration from baseline ([6]; week 4): 7 of 11 | mean plasma concentration ([7]; 1 mg/kg oral cohort, OS dogs, ~6 h post dose): 6.8 ng/mL | AUC(0-t) ([7]; 2.5 mg/kg): 303 ng·h/mL | Cmax ([7]; 2.5 mg/kg): 76.7 ng/mL | AUC(0-t) ([7]; 10 mg/kg): 1580 ng·h/mL | Cmax ([7]; 10 mg/kg): 509 ng/mL | serum TGFβ posttreatment (TGFβ): no posttreatment changes | total peripheral blood myeloid cells (combined monocyte and neutrophil counts) [8]: significant reduction

Cc1[nH]c(/C=C2\C(=O)Nc3ccc(F)cc32)c(C)c1C(=O)NCCN1CCCC1 [toceranib, toceranib phosphate]
Clinical benefit rate (SD, PR, and CR) [9]: 18% | Progression-free survival, range [9]: 7 to 176 days
